# Reference: ChEMBL document CHEMBL1629572 (Antimicrob Agents Chemother, 2009)
# Columns and labels:
# [1] = Inhibition of Influenza B virus (B/Yokohama/UT2203/2005)) neuraminidase N294S mutant after 30 mins by fluorescence analysis
# Summary of the method: (§1)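 Virus NA source was mixed with compound in 32.5 mM MES-NaOH pH 6.5 with 4 mM CaCl2 and preincubated 10 min at room temperature. Reaction ran 30 min at room temperature with 100 μM (final) 4-MU-NANA. Fluorescence was read at ex 360/em 460 nm, in triplicate. IC50 came from linear regression of residual activity against log concentration, using concentrations giving 10–90% residual activity.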
# [2] = Inhibition of Influenza B virus (B/Yokohama/UT3318/2005)) neuraminidase N294S mutant after 30 mins by fluorescence analysis; summary of the method: as §1
Compound,IC50 [1],IC50 [2]
CO[C@@H]([C@@H]1OC(C(=O)O)=C[C@H](NC(=N)N)[C@H]1NC(C)=O)[C@H](O)CO [LANINAMIVIR],48.9 nM,30.2 nM
CC(=O)N[C@H]1[C@H]([C@H](O)[C@H](O)CO)OC(C(=O)O)=C[C@@H]1NC(=N)N [ZANAMIVIR],33.6 nM,20 nM
